A selection: hits, their analogues and other compounds. The true share with any hit is near 9.2%.
Fibroblast inh = antiproliferative effect on LL 47 fibroblasts – human, LL 47 cells, CellTiter-Glo luminescence, primary screen; AID 719, 2007; hit rate 1.1% among 85,000; viability, % at 10 µM; LL 47 human lung fibroblast viability, ATP luminescence; active compounds read low;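 active means viability at or below 50% in the single dose screen; inactive means viability above 50%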;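 further: compound exposure lasted 72 h before the ATP readout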
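Material: Human LL 47 lung fibroblast cells | Input: 1,150 cells/well | Buffer or medium: IMEM plus 15% FBS | Compound dosing: 0.1% DMSO in all compound wells | Times: Overnight cell rest, 72 h compound treatment at 37 °C | Signal: CellTiter-Glo luminescence measuring cellular ATP | Measure: % viability versus median cells-only luminescence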
ERa SRC1 inh = ERα–SRC-1 coactivator interaction inhibitors, primary screen, biochemical, TR-FRET, ERα LBD, estradiol-bound; inhibition, % at 25.6 µM; hit rate 1.7% among 86,000; Estrogen receptor (Homo sapiens), P03372; TR-FRET ER-alpha LBD / SRC-1 peptide; in the data active means inhibition above about 50%
H69AR growth 86K = proliferation blockers of H69AR lung cancer cells, primary screen, cell-based, human, 86K library; H69AR lung tumor viability, ATP luminescence, 72 h; active compounds read low; viability, % at 10 µM; hit rate 6% among 85,000; AID 598, 2007;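 active means viability at or below 40%; inactive means viability above 40%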;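 further: multidrug resistant small cell line overexpressing MRP-1 efflux transporter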
ERa SRC1 pot = enhancers of ERα–SRC-1 coactivator binding, primary screen, biochemical, TR-FRET, ERα LBD, low estradiol; Estrogen receptor (Homo sapiens), P03372; TR-FRET ERalpha-LBD/SRC-Cy5 coactivator binding, 2 h; 100 = basal binding, no effect; coactivator binding (% of control), % at 25.6 µM; hit rate 1.3% among 86,000; AID 639, 2007; in the data active means activity above about 200%;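 further: binding measured in presence of low estradiol as agonist stimulus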
HUVEC inhibit = inhibitors of HUVEC proliferation, primary screen, cell-based, 384-well; CellTiter-Glo luminescence, 72 h; active compounds read low; viability, % at 10 µM (by protocol); hit rate 1.1% among 86,000; AID 648, 2007;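 active means viability at or below 30%; inactive means viability above 30%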
ERb SRC1 inh = inhibitors of ERβ-SRC1 coactivator interaction, primary screen, biochemical, TR-FRET, ERβ LBD, SRC-1 peptide | Estrogen receptor beta (Homo sapiens), Q92731 | TR-FRET ER-beta LBD / SRC1-Cy5 peptide binding; receptor agonist-loaded with 1 µM estradiol | inhibition, % at 25.6 µM | hit rate 1.3% among 86,000 | AID 633, 2007;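 active means compounds whose percent inhibition of the receptor-coactivator binding signal exceeds about 50% in the single-dose screen, limit read from the data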
Target sequence (Q92731 whole entry, looked up, the tested form may be a part): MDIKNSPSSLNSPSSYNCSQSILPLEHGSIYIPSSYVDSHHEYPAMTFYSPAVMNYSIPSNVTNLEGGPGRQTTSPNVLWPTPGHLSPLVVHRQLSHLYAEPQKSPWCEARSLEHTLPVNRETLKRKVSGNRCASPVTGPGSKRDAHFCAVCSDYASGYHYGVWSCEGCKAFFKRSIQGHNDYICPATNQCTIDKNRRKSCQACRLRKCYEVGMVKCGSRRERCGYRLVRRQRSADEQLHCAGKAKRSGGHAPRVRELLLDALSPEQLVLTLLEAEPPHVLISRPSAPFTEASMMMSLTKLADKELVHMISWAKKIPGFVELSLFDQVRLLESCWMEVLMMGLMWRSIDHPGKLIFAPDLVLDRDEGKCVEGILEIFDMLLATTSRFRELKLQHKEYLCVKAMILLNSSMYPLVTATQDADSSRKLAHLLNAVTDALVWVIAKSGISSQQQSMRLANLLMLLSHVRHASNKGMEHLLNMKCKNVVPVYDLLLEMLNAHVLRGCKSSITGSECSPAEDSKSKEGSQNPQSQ
Each line names hits and unclear results; the compound was inactive in the other large screens; ! = not active in a repeat; [ ] = dose if it differs, or a comment.

Cc1cc(=S)[nH]c2c(C)cccc12	none
O=C(NCC1CCN(c2ccc(S(=O)(=O)N3CCOCC3)cc2)CC1)c1cccc(Cl)c1	none
CCSC1=N/C(=C\c2ccc(C(=O)O)cc2)C(=O)S1	none
O=c1cc(O)c2c(=O)n(-c3ccccc3)c3ccccc3c2o1	H69AR growth 86K 12
O=c1c(-c2cc3ccccc3o2)[n+]([O-])c2ccccc2n1OCc1ccccn1	H69AR growth 86K 35.8
COc1ccc2[nH]c3c(N4CC(C)OC(C)C4)ncnc3c2c1 (configuration not stated)	none
CCOc1ccc2[nH]c(C)cc(=O)c2c1	none
CCS(=O)(=O)CCSc1nc2ccccc2s1	none
COCCNC(=O)Cn1c(=O)n(Cc2ccc(C(=O)NCc3ccco3)cc2)c(=O)c2ccccc21	none
Cc1nn(Cc2ccc(Cl)cc2)c(C)c1NC(=O)c1cc(-c2ccco2)on1	none
Cc1cc(/C=N/n2cnnc2)c(C)n1-c1ccc(OCc2ccc(F)cc2)cc1	H69AR growth 86K 19
CCOc1ccc(NC(=O)CN2CCN(CC(=O)Nc3ccc(C(=O)OC)cc3)CC2)cc1	none
CCOc1ccc2[nH]c3c(N4CCN(c5ccccn5)CC4)ncnc3c2c1	none (no result: H69AR growth 86K)
COC(=O)c1cc(NC(=O)c2ccc(Cn3cc(Cl)cn3)o2)cc(C(=O)OC)c1	Fibroblast inh 6.8, ERa SRC1 inh 58[fluorescence artefact?], H69AR growth 86K 2.7
CCOc1ccc(-c2cc(CCCC(=O)Nc3cccc(OC)c3)no2)cc1	H69AR growth 86K 23
O=C1c2cc(S(=O)(=O)NCCCO)ccc2-c2ccc(S(=O)(=O)NCCCO)cc21	none
Cc1ccc(-c2n[nH]c(=S)n2/N=C/C=C/c2ccccc2[N+](=O)[O-])cc1	ERa SRC1 inh 52.7[fluorescence artefact?], ERa SRC1 pot 322.8
CCc1ccccc1N1CSC2=C(C#N)C(c3ccccc3F)CC(=O)N2C1 (configuration not stated)	H69AR growth 86K 29
CC(C)(C)S(=O)(=O)c1nc2ccccc2s1	none
c1ccc(CN(CC2=NCCN2)c2ccccc2)cc1	none
COC(=O)C1=CNC=C(C(=O)OC)C1c1ccc(C(=O)OC)cc1	none
CNCCCC12CCC(c3ccccc31)c1ccccc12	H69AR growth 86K 8.6!
CN(/N=C/c1cccs1)c1cc(=O)n(C)c(=O)[nH]1	HUVEC inhibit 15
COc1cc2nc(SCc3c(C)noc3C)n(CCC3=CCCCC3)c(=O)c2cc1OC	H69AR growth 86K 26.7
COc1ccc(CN(Cc2cc3ccc(C)cc3[nH]c2=O)Cc2nnnn2C2CCCC2)cc1	H69AR growth 86K 25
N#CC1=C(N)Oc2cc(N)ccc2C1c1ccc(F)cc1 (configuration not stated)	H69AR growth 86K 14
Cc1nc(NC(=O)c2ccccc2)sc1-c1csc(NCc2ccco2)n1	H69AR growth 86K 17.8
O=C(NCc1ccccn1)C1CCC(=O)N1C1CCCCC1 (configuration not stated)	ERa SRC1 inh 82.3[fluorescence artefact?]
N#CC1=C(N)Oc2cc(Nc3ccccc3)ccc2C1c1ccncc1 (configuration not stated)	H69AR growth 86K 14, HUVEC inhibit 3.1
CC1CCCC(C)N1c1nnc(N)s1 (configuration not stated)	none
COc1cc(C2c3c(oc4ccccc4c3=O)C(=O)N2Cc2ccco2)ccc1O (configuration not stated)	none
COc1ccc(/C=N/NC(=O)Nc2nonc2N)cc1	none
Cc1cc(NC(=O)COC(=O)[C@H](C)NC(=O)c2ccccc2)no1	none
CC(=O)c1c(C)n(-c2ccccc2)c2ccc(O)cc12	none
Cc1cc(C)n(-c2nc3c(c(=O)[nH]c(=O)n3C)n2Cc2ccccc2)n1	none
COc1ccc(NC(=O)CN2CCN(CC(=O)Nc3ccc4c(c3)OCO4)CC2)cc1	none
CS(=O)(=O)N(CC(O)Cn1c2ccccc2c2ccccc21)c1ccccc1 (configuration not stated)	H69AR growth 86K 30
Cc1ccc(C)n1-c1sccc1C(=O)O	ERa SRC1 inh 71.3[fluorescence artefact?], ERb SRC1 inh 60.0
Cc1[nH]c2c(Br)cccc2c1[C@H]1[C@@H](CC#N)C1(C)C	none
CCCC(=O)Nc1cccc(NC(=O)CN2CCN(c3ccccc3OC)CC2)c1	ERa SRC1 inh 99[fluorescence artefact?]
COc1ccc(S(=O)(=O)Nc2ccc(O)c3ccccc23)cc1	H69AR growth 86K 1.8, HUVEC inhibit 2.3
Cc1ccc(CCNC(=O)c2coc3nc4ccccc4nc23)cc1	ERa SRC1 pot 290[fluorescence artefact?]
Clc1ccccc1-c1nn2c(-c3ccncc3)nnc2s1	none
Cc1csc(N(C)C(=O)CSc2nnc(COc3cccc4ccccc34)o2)n1	none
Cc1ccc(NC(=O)c2ccc(OC(=O)CCN3C(=O)c4ccccc4C3=O)cc2)cc1	ERa SRC1 pot 372.1[fluorescence artefact?]
Nc1nc(CSc2nnnn2-c2ccccc2)nc(N2CCCc3ccccc32)n1	H69AR growth 86K 27.8
Cc1cc(C)c(-n2c(C)cc(/C=C3/NC(=O)NC3=O)c2C)c(C)c1	H69AR growth 86K 17.1
COc1cccc(C(=O)Nc2nnc(-c3ccc(F)cc3)o2)c1	H69AR growth 86K 37
CCCCSc1nnc2c(n1)[nH]c1ccccc12	ERa SRC1 inh 56
COC(=O)c1ccsc1NC(=O)CSc1nnnn1-c1ccccc1SC	ERa SRC1 pot 263[fluorescence artefact?]
COc1ccc(C2=Nn3c(nnc3-c3ccco3)SC2)cc1	H69AR growth 86K 20
COC(=O)Oc1nsnc1N1CCOCC1	H69AR growth 86K 2.7
Cc1c([C@H]2[C@@H](CC#N)C2(C)C)c2ccccc2n1C	ERa SRC1 inh 63[fluorescence artefact?], ERb SRC1 inh 69
CCCCOc1ccc(C(=O)NCc2ccccn2)cc1	ERa SRC1 pot 622.7[fluorescence artefact?]
O=S(=O)(c1ccccc1)c1nc(-c2ccccc2)oc1N1CCCCC1	none
c1ccc(CC2CCN(C3=Nc4cccc5cccc3c45)CC2)cc1	H69AR growth 86K 26, HUVEC inhibit 7.2
